In ChEMBL document CHEMBL3045438, “Synthesis and fungicidal evaluation of novel chalcone-based strobilurin analogues” (2007) one finds inhibition and EC90 data, which are given here for 25 compounds.

In brackets after ≈: the same amount, converted by molar mass.

Common to all, as to format: functional
The test system of assay [1] is Podosphaera fuliginea. As to the kind of experiment: Antifungal activity against Podosphaera fuliginea assessed as fungicidal activity at 200 mg/L (beneficial crop - cucumber). In a few lines: (§1)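 In vivo preventive test on cucumber as host plant.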
Assay [2] deals with Podosphaera fuliginea. As to the kind of experiment: Antifungal activity against Podosphaera fuliginea in cucumber plants under greenhouse conditions assessed as fungicidal activity by in vivo assay. In a few lines: as §1
For assay [3], the system named is Pseudoperonospora cubensis. As to the kind of experiment: Antifungal activity against Pseudoperonospora cubensis in cucumber plants under greenhouse conditions assessed as fungicidal activity by in vivo assay. The method in brief:
as §1

In assay [4] the test system is Pseudoperonospora cubensis. Nature of the assay: Antifungal activity against Pseudoperonospora cubensis assessed as fungicidal activity at 200 mg/L (beneficial crop - cucumber). The method in brief: as §1
The next assay relates to Botrytis cinerea. As to the kind of experiment: Antifungal activity against Botryotinia fuckeliana assessed as fungicidal activity at 200 mg/L (beneficial crop - cucumber). In a few lines: as §1
For a further assay, the system named is Rhizoctonia solani. As to the kind of experiment: Antifungal activity against Rhizoctonia solani assessed as fungicidal activity at 200 mg/L (beneficial crop - cucumber). In a few lines: as §1

Regarding `CO/N=C(/C(=O)OC)c1ccccc1COc1ccccc1C` [KRESOXIM-METHYL], the inhibition at 200 µg/mL (in the assay on Podosphaera fuliginea [1]; in assay [4]) was 100% each time. Also, the EC90 (usually the point of the concentration-response curve where the effect stands at 90%) stood at 7.3 µg/mL (≈ 23.3 µM) in the assay on Podosphaera fuliginea [2] and 154.92 µg/mL (≈ 494 µM) in assay [3].
Regarding `CO/C=C(/C(=O)OC)c1ccccc1COc1cccc(C(=O)/C=C/c2ccc(C)c(C)c2)c1`, the inhibition (in general, the share of the control response that was lost under treatment) at 200 µg/mL in the assay on Podosphaera fuliginea [1] is 92%; in the assay on Botrytis cinerea, 0%; in the assay on Rhizoctonia solani it was 0%; in assay [4] it was 100%. Also, the concentration for an effect of 90% (EC90) in the assay on Podosphaera fuliginea [2] is 139.47 µg/mL (≈ 305 µM).
Turning to `CO/C=C(/C(=O)OC)c1ccccc1COc1ccc(C(=O)/C=C/c2ccc(OC)c(OC)c2)cc1`, the inhibition at 200 µg/mL in the assay with Podosphaera fuliginea [1] worked out at 0%; in the assay on Botrytis cinerea it was 0%; in the assay with Rhizoctonia solani, 0%; in assay [4] it was 11%.
As to `CO/C=C(/C(=O)OC)c1ccccc1COc1cccc(C(=O)/C=C/c2ccccc2Cl)c1`, the inhibition at 200 µg/mL in the assay on Podosphaera fuliginea [1] is 94%; in the assay with Botrytis cinerea, 0%; in the assay with Rhizoctonia solani it was 0%; in assay [4], 98%. Further, the concentration for an effect of 90% (EC90) in assay [3] turned out to be 118.52 µg/mL (≈ 256 µM).
`CO/C=C(/C(=O)OC)c1ccccc1COc1ccc(C(=O)/C=C/c2ccccc2Br)cc1`: the inhibition at 200 µg/mL amounted to 67% with Podosphaera fuliginea [1], 0% with Botrytis cinerea, 21% with Rhizoctonia solani and 83% in assay [4].
In the case of `CO/C=C(/C(=O)OC)c1ccccc1COc1ccccc1C(=O)/C=C/c1cccc(Br)c1`, the inhibition at 200 µg/mL in the assay on Podosphaera fuliginea [1] is 0%; in the assay with Botrytis cinerea, 0%; with Rhizoctonia solani it was 0%; in assay [4] it was 78%.
As to `CO/C=C(/C(=O)OC)c1ccccc1COc1cccc(C(=O)/C=C/c2ccc(C(C)(C)C)cc2)c1`, the inhibition at 200 µg/mL was 78% in the assay on Podosphaera fuliginea [1], 0% in the assay with Botrytis cinerea, 0% in the assay with Rhizoctonia solani and 28% in assay [4].
On to `CO/C=C(/C(=O)OC)c1ccccc1COc1ccc(C(=O)/C=C/c2cccc(C)c2)cc1`, for which the inhibition at 200 µg/mL in the assay with Podosphaera fuliginea [1] came to 0%; in the assay on Botrytis cinerea, 0%; in the assay on Rhizoctonia solani, 0%; in assay [4], 47%.
For the compound `CO/C=C(/C(=O)OC)c1ccccc1COc1ccccc1C(=O)/C=C/c1ccc(Cl)cc1`, the inhibition at 200 µg/mL (in the assay on Podosphaera fuliginea [1]; in the assay on Botrytis cinerea; in the assay with Rhizoctonia solani; in assay [4]) was 0% in each case.
Turning to `CO/C=C(/C(=O)OC)c1ccccc1COc1ccc(C(=O)/C=C/c2ccc(Cl)cc2Cl)cc1`, the inhibition at 200 µg/mL in the assay on Podosphaera fuliginea [1] was 78%; in the assay with Botrytis cinerea it was 0%; with Rhizoctonia solani it was 27%; in assay [4], 67%.
Consider `CO/C=C(/C(=O)OC)c1ccccc1COc1ccc(C(=O)/C=C/c2ccc(Cl)c(Cl)c2)cc1`, for which the inhibition at 200 µg/mL in the assay on Podosphaera fuliginea [1] is 67%; in the assay with Botrytis cinerea it was 0%; in the assay with Rhizoctonia solani it was 37%; in assay [4], 33%.
For `CO/C=C(/C(=O)OC)c1ccccc1COc1ccc(C(=O)/C=C/c2cccc(OC)c2)cc1`, the inhibition at 200 µg/mL in the assay on Podosphaera fuliginea [1] came out at 0%; in the assay with Botrytis cinerea it was 0%; with Rhizoctonia solani, 20%; in assay [4], 86%.
As to `CO/C=C(/C(=O)OC)c1ccccc1COc1cccc(C(=O)/C=C/c2ccc(C)cc2)c1`, the inhibition at 200 µg/mL was 97% in the assay on Podosphaera fuliginea [1], 0% in the assay with Botrytis cinerea, 0% in the assay on Rhizoctonia solani and 100% in assay [4].
In the case of `CO/C=C(/C(=O)OC)c1ccccc1COc1ccccc1C(=O)/C=C/c1ccc(Br)cc1`, the inhibition at 200 µg/mL (in the assay on Podosphaera fuliginea [1]; with Botrytis cinerea; with Rhizoctonia solani; in assay [4]) was 0% each time.
For the compound `CO/C=C(/C(=O)OC)c1ccccc1COc1cccc(C(=O)/C=C/c2ccc3c(c2)OCO3)c1`, the inhibition at 200 µg/mL in the assay on Podosphaera fuliginea [1] turned out to be 0%; in the assay on Botrytis cinerea it was 0%; with Rhizoctonia solani, 29%; in assay [4], 0%.
With `CO/C=C(/C(=O)OC)c1ccccc1COc1ccc(C(=O)/C=C/c2ccc(OC)cc2)cc1`, the inhibition at 200 µg/mL with Podosphaera fuliginea [1] was determined as 0%; in the assay with Botrytis cinerea, 0%; in the assay on Rhizoctonia solani, 0%; in assay [4], 62%.
As to `CO/C=C(/C(=O)OC)c1ccccc1COc1cccc(C(=O)/C=C/c2ccc(F)cc2)c1`, the inhibition at 200 µg/mL in the assay with Podosphaera fuliginea [1] came out at 31%; in the assay with Botrytis cinerea, 0%; in the assay on Rhizoctonia solani, 0%; in assay [4] it was 97%.
As for `CO/C=C(/C(=O)OC)c1ccccc1COc1ccc(C(=O)/C=C/c2ccc(F)cc2)cc1`, the inhibition at 200 µg/mL with Podosphaera fuliginea [1] is 0%; in the assay with Botrytis cinerea, 0%; with Rhizoctonia solani it was 23%; in assay [4] it was 100%.
In the case of `CO/C=C(/C(=O)OC)c1ccccc1COc1ccc(C(=O)/C=C/c2cccc(Br)c2)cc1`, the inhibition at 200 µg/mL in the assay on Podosphaera fuliginea [1] was 0%; in the assay on Botrytis cinerea, 0%; in the assay with Rhizoctonia solani it was 0%; in assay [4] it was 56%.
With `CO/C=C(/C(=O)OC)c1ccccc1COc1ccccc1C(=O)/C=C/c1cccc(Cl)c1`, the inhibition at 200 µg/mL in the assay on Podosphaera fuliginea [1] worked out at 0%; with Botrytis cinerea, 0%; in the assay with Rhizoctonia solani it was 0%; in assay [4] it was 39%.
`CO/C=C(/C(=O)OC)c1ccccc1COc1ccc(Cl)cc1C(=O)/C=C/c1ccc(Cl)cc1`: the inhibition at 200 µg/mL in the assay on Podosphaera fuliginea [1] was 86%; in the assay with Botrytis cinerea, 21%; with Rhizoctonia solani, 0%; in assay [4] it was 0%.
For the compound `CO/C=C(/C(=O)OC)c1ccccc1COc1ccccc1C(=O)/C=C/c1ccc(OC)c(OC)c1`, the inhibition at 200 µg/mL (with Podosphaera fuliginea [1]; in the assay on Botrytis cinerea; with Rhizoctonia solani; in assay [4]) was 0% in each case.
On to `CO/C=C(/C(=O)OC)c1ccccc1COc1ccccc1C(=O)/C=C/c1ccc(OC)cc1`, for which the inhibition at 200 µg/mL (with Podosphaera fuliginea [1]; in the assay on Botrytis cinerea; in the assay with Rhizoctonia solani; in assay [4]) was 0% each time.
Turning to `CO/C=C(/C(=O)OC)c1ccccc1COc1cccc(C(=O)/C=C/c2ccc(OC)c(OC)c2)c1`, the inhibition at 200 µg/mL in the assay on Podosphaera fuliginea [1] turned out to be 0%; with Botrytis cinerea it was 0%; with Rhizoctonia solani, 0%; in assay [4], 72%.
On to `CO/C=C(/C(=O)OC)c1ccccc1COc1cccc(C(=O)/C=C/c2cccc(Br)c2)c1`, for which the inhibition at 200 µg/mL with Podosphaera fuliginea [1] is 99%; in the assay with Botrytis cinerea, 0%; in the assay with Rhizoctonia solani, 0%; in assay [4], 99%. In addition, the EC90 in assay [3] was 113.64 µg/mL (≈ 224 µM).
